Measured values: ChEMBL document CHEMBL1148153, “New 3-O-acyl betulinic acids from Strychnos vanprukii Craib” (J Nat Prod, 2004)
pEC50, pIC50: −log10 of the molar value.

What was measured:
[1] = test system: Human immunodeficiency virus 1; test: Antiviral activity against HIV1 3B infected in human HOG.R5 cells after 4 days; assay type: functional, organism-based; conditions: Human immunodeficiency virus 1, 3B, HOG.R5, 96 h
How it was run: (§1)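 GFP reporter HOG.R5 cells in microtiter wells infected with HIV-1 IIIB (2.5 ng/mL p24) with test agent present. Fluorescence read after 4 days. Selectivity index taken as CC50 in uninfected parallel HOG.R5 cultures divided by antiviral IC50.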

[2] = Selectivity index, ratio of CC50 for human HOG.R5 cells to IC50 for HIV1 3B; assay type: functional; how it was run: as §1
[3] = test system: Human immunodeficiency virus 1; test: Antiviral activity against HIV1 3B infected in human CEM-SS cells assessed as inhibition of virus-induced cytopathic effect at 2.7 uM after 6 days by MTS assay; assay type: functional; conditions: Human immunodeficiency virus 1, 3B, 144 h
How it was run: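 CEM-SS cells split 1:2 the day before, then washed and resuspended at (2-3) × 10^4 cells/mL in RPMI 1640 with 10% heat-inactivated FBS, glutamine and antibiotics. Infected with HIV-1 IIIB (~2 ng p24/mL, MOI ~0.4) alongside test agent. Incubated 6 days at 37 °C, 5% CO2. MTS/PES added (final 317 µg/mL and 50 µM) for 4 h. Absorbance read at 490/650 nm and reported as % CPE reduction.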

[4] = Cytotoxicity against human HOG.R5 cells after 4 days; assay type: cell-based
How it was run: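 GFP-based HOG.R5 reporter cells in microtiter wells treated with compounds without virus, in parallel with HIV-1 IIIB-infected (2.5 ng/mL p24) cultures. After 4 days, viability judged by combined microscopic and fluorometric measurement. CC50 = concentration mediating 50% cytotoxicity.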

[5] = Cytotoxicity against human CEM-SS cells after 6 days by MTS assay; assay type: cell-based
How it was run: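 CEM-SS cells split 1:2 the day before, then washed and resuspended at (2-3) × 10^4 cells/mL in RPMI 1640 with 10% heat-inactivated FBS, 4 mM L-glutamine, penicillin/streptomycin. Compounds diluted in complete medium, virus omitted (toxicity controls). 6 days at 37 °C, 5% CO2; MTS/PES added (final 317 µg/mL and 50 µM), 4 h further, A490/650. CC50 = 50% cytotoxic concentration.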

[6] = test system: Human immunodeficiency virus 1; test: Antiviral activity against HIV1 3B infected in human CEM-SS cells assessed as inhibition of virus-induced cytopathic effect after 6 days by MTS assay; assay type: functional; conditions: for pEC50: Human immunodeficiency virus 1, 3B, 144 h, read-out: ED50 (the source's name)
How it was run: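 CEM-SS cells split 1:2 the day before, then washed and resuspended at (2-3) × 10^4 cells/mL in RPMI 1640 with 10% heat-inactivated FBS, 4 mM L-glutamine, penicillin/streptomycin. Compounds diluted in complete medium. HIV-1 IIIB added at ~2 ng p24/mL (MOI ~0.4). Incubated 6 days at 37 °C, 5% CO2. MTS/PES added (final 317 µg/mL and 50 µM) for 4 h. Read at 490/650 nm as % CPE reduction; five-concentration dose-response.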

[7] = Cytotoxicity against human HOG.R5 cells at 40 ug/ml after 4 days; assay type: cell-based; conditions: 96 h
How it was run: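 HOG.R5 cultures run in parallel with the infection assay, given identical test-agent concentrations with virus omitted. After 4 days, viability monitored by microscopic and fluorometric measurement and CC50 derived.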

CEM-SS = test: Cytotoxicity against human CEM-SS cells at 40 ug/ml after 6 days by MTS assay; assay type: cell-based; conditions: 144 h
How it was run: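 Run alongside the CPE assay as uninfected toxicity controls. CEM-SS cells at (2-3) × 10^4 cells/mL in RPMI 1640 with 10% heat-inactivated FBS and 4 mM L-glutamine, plus compound without virus. After 6 days at 37 °C, MTS/PES added (final 317 µg/mL and 50 µM) for 4 h. Absorbance at 490/650 nm gives % viability and CC50.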

Col2 = test: Cytotoxicity against human Col2 cells; assay type: functional; conditions: read-out: ED50 (the source's name)
SK-MEL-2 = test: Cytotoxicity against human SK-MEL-2 cells; assay type: functional; conditions: read-out: ED50 (the source's name)
HUVEC = test: Cytotoxicity against HUVEC cells; assay type: functional; conditions: Homo sapiens, read-out: ED50 (the source's name)
Lu1 = test: Cytotoxicity against human Lu1 cells; assay type: functional; conditions: read-out: ED50 (the source's name)
KB = test: Cytotoxicity against human KB cells; assay type: functional; conditions: read-out: ED50 (the source's name)
LNCaP = test: Cytotoxicity against human LNCAP cells; assay type: functional; conditions: read-out: ED50 (the source's name)
[8] = Selectivity index, ratio of CC50 for human CEM-SS cells to IC50 for HIV1 3B; assay type: functional
How it was run: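 CEM-SS cells at (2-3) × 10^4 cells/mL in RPMI 1640/10% FBS infected with HIV-1 IIIB (~2 ng p24/mL, MOI ~0.4) in presence of compounds. After 6 days at 37 °C, viability by MTS/PES reduction (4 h, A490/650). ED50 is 50% cytoprotection against viral CPE. SI = CC50 in uninfected parallel cells / ED50.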

Q: With C[C@H]1[C@H](C)CC[C@]2(C(=O)O)CC[C@]3(C)C(=CC[C@@H]4[C@@]5(C)CC[C@H](O)C(C)(C)[C@@H]5CC[C@]43C)[C@H]12 [URSOLIC ACID] as the molecule, how does the pIC50 [1] read?
A: The pIC50 was 4.84.

Q: What about the “Ratio CC50/IC50” value [2] of the same molecule?
A: Its value is 1.

Q: And the inhibition at 2.7 µM [3]?
A: The inhibition at 2.7 µM was 22%.

Q: And the CC50 at 96 h [4]?
A: Its CC50 at 96 h is 15.4 µM.

Q: And the CC50 at 144 h [5]?
A: The CC50 at 144 h was 21.9 µM.

Q: With CC(C)Nc1cccnc1N1CCN(C(=O)c2cc3cc(NS(C)(=O)=O)ccc3[nH]2)CC1.CS(=O)(=O)O [DELAVIRDINE MESYLATE] as the molecule, how does the pEC50 [6] read?
A: The pEC50 was 7.22.

Q: And the pIC50 [1]?
A: Its pIC50 is 7.70.

Q: What about the Activity [7] of the same molecule?
A: The Activity was “Non-toxic”.

Q: And the Activity (CEM-SS)?
A: Its Activity is “Non-toxic”.

Q: With C=C(C)[C@@H]1CC[C@]2(C(=O)O)CC[C@]3(C)[C@H](CC[C@@H]4[C@@]5(C)CC[C@H](OC(=O)/C=C\c6ccc(O)c(OC)c6)C(C)(C)[C@@H]5CC[C@]43C)[C@@H]12 as the molecule, how does the pEC50 (Col2) read?
A: Its pEC50 is 5.13.

Q: And the Activity [6]?
A: Its Activity is “Toxic”.

Q: What about the pIC50 [1] of the same molecule?
A: Its pIC50 is 4.95.

Q: What about the “Ratio CC50/IC50” value [2] of the same molecule?
A: The value was 2.

Q: And the pEC50 (SK-MEL-2)?
A: Its pEC50 is 5.42.

Q: And the pEC50 (HUVEC)?
A: The pEC50 was 5.21.

Q: And the pEC50 (Lu1)?
A: Its pEC50 is 4.80.

Q: What about the pEC50 (KB) of the same molecule?
A: The pEC50 was 5.27.

Q: And the CC50 at 96 h [4]?
A: The CC50 at 96 h was 22.2 µM.

Q: What about the CC50 at 144 h [5] of the same molecule?
A: Its CC50 at 144 h is < 1.6 µM.

Q: And the pEC50 (LNCaP)?
A: The pEC50 was 5.28.

Q: With C=C(C)[C@@H]1CC[C@]2(C(=O)O)CC[C@]3(C)[C@H](CC[C@@H]4[C@@]5(C)CC[C@H](OC(=O)/C=C/c6ccc(O)c(OC)c6)C(C)(C)[C@@H]5CC[C@]43C)[C@@H]12 as the molecule, how does the pEC50 (Col2) read?
A: Its pEC50 is 5.27.

Q: And the Activity [6]?
A: Its Activity is “Toxic”.

Q: And the pIC50 [1]?
A: The pIC50 was 5.29.

Q: What about the “Ratio CC50/IC50” value [2] of the same molecule?
A: Its value is 3.

Q: What about the pEC50 (SK-MEL-2) of the same molecule?
A: Its pEC50 is 5.42.

Q: And the pEC50 (HUVEC)?
A: Its pEC50 is 5.02.

Q: What about the pEC50 (Lu1) of the same molecule?
A: Its pEC50 is 5.07.

Q: What about the pEC50 (KB) of the same molecule?
A: Its pEC50 is 5.60.

Q: What about the CC50 at 96 h [4] of the same molecule?
A: Its CC50 at 96 h is 13.4 µM.

Q: What about the CC50 at 144 h [5] of the same molecule?
A: The CC50 at 144 h was < 1.6 µM.

Q: And the pEC50 (LNCaP)?
A: Its pEC50 is 5.49.

Q: With CCCc1cc(=O)oc2c3c(c4c(c12)OC(C)(C)C=C4)O[C@H](C)[C@@H](C)[C@@H]3O [CALANOLIDE A] as the molecule, how does the pEC50 [6] read?
A: Its pEC50 is 6.51.

Q: And the pIC50 [1]?
A: Its pIC50 is 7.15.

Q: And the Activity [7]?
A: The Activity was “Non-toxic”.

Q: And the Activity (CEM-SS)?
A: Its Activity is “Non-toxic”.

Q: With Nc1ccn([C@@H]2CS[C@H](CO)O2)c(=O)n1 [LAMIVUDINE] as the molecule, how does the pEC50 [6] read?
A: Its pEC50 is 6.44.

Q: What about the Activity [7] of the same molecule?
A: Its Activity is “Non-toxic”.

Q: What about the Activity (CEM-SS) of the same molecule?
A: The Activity was “Non-toxic”.

Q: Which results are given for C=C(C)[C@@H]1CC[C@]2(C(=O)O)CC[C@]3(C)[C@H](CC[C@@H]4[C@@]5(C)CC[C@H](OC(=O)/C=C/c6ccc(O)cc6)C(C)(C)[C@@H]5CC[C@]43C)[C@@H]12?
A: pEC50 (Col2): 5.18; Activity [6]: Toxic; pIC50 [1]: 5.25; Ratio CC50/IC50 [2]: 3; pEC50 (SK-MEL-2): 5.38; pEC50 (HUVEC): 5.28; pEC50 (Lu1): 4.92; pEC50 (KB): 5.26; CC50 at 96 h [4]: 14.3 µM; CC50 at 144 h [5]: < 1.7 µM; pEC50 (LNCaP): 5.24

Q: With Cc1c(O)cccc1C(=O)N[C@@H](CSc1ccccc1)[C@H](O)CN1C[C@H]2CCCC[C@H]2C[C@H]1C(=O)NC(C)(C)C as the molecule, how does the pEC50 [6] read?
A: Its pEC50 is 7.52.

Q: What about the pIC50 [1] of the same molecule?
A: The pIC50 was 7.05.

Q: What about the Activity [7] of the same molecule?
A: The Activity was “Non-toxic”.

Q: What about the Activity (CEM-SS) of the same molecule?
A: The Activity was “Non-toxic”.

Q: With C=C(C)[C@@H]1CC[C@]2(C(=O)O)CC[C@]3(C)[C@H](CC[C@@H]4[C@@]5(C)CC[C@H](OC(=O)/C=C\c6ccc(O)cc6)C(C)(C)[C@@H]5CC[C@]43C)[C@@H]12 as the molecule, how does the pEC50 (Col2) read?
A: The pEC50 was 5.22.

Q: What about the Activity [6] of the same molecule?
A: Its Activity is “Toxic”.

Q: What about the pIC50 [1] of the same molecule?
A: The pIC50 was 5.10.

Q: And the “Ratio CC50/IC50” value [2]?
A: The value was 2.

Q: And the pEC50 (SK-MEL-2)?
A: Its pEC50 is 5.42.

Q: What about the pEC50 (HUVEC) of the same molecule?
A: Its pEC50 is 5.17.

Q: What about the pEC50 (Lu1) of the same molecule?
A: Its pEC50 is 4.96.

Q: And the pEC50 (KB)?
A: The pEC50 was 5.37.

Q: And the CC50 at 96 h [4]?
A: The CC50 at 96 h was 15.9 µM.

Q: What about the CC50 at 144 h [5] of the same molecule?
A: Its CC50 at 144 h is < 1.7 µM.

Q: And the pEC50 (LNCaP)?
A: Its pEC50 is 5.49.

Q: With C=C(C)[C@@H]1CC[C@]2(C(=O)O)CC[C@]3(C)[C@H](CC[C@@H]4[C@@]5(C)CC[C@H](O)C(C)(C)[C@@H]5CC[C@]43C)[C@@H]12 [BETULINIC ACID] as the molecule, how does the pEC50 (Col2) read?
A: Its pEC50 is 4.36.

Q: What about the pEC50 [6] of the same molecule?
A: The pEC50 was 5.70.

Q: What about the pIC50 [1] of the same molecule?
A: The pIC50 was 5.51.

Q: What about the “Ratio CC50/IC50” value [2] of the same molecule?
A: Its value is 5.

Q: And the pEC50 (SK-MEL-2)?
A: Its pEC50 is 5.89.

Q: What about the pEC50 (HUVEC) of the same molecule?
A: Its pEC50 is 4.54.

Q: What about the “Ratio CC50/IC50” value [8] of the same molecule?
A: The value was 3.

Q: What about the pEC50 (Lu1) of the same molecule?
A: Its pEC50 is 4.39.

Q: What about the pEC50 (KB) of the same molecule?
A: The pEC50 was 4.45.

Q: What about the CC50 at 96 h [4] of the same molecule?
A: Its CC50 at 96 h is 16.7 µM.

Q: What about the CC50 at 144 h [5] of the same molecule?
A: Its CC50 at 144 h is 5.9 µM.

Q: What about the pEC50 (LNCaP) of the same molecule?
A: The pEC50 was 4.56.
